Data: ChEMBL document CHEMBL4052594, “Discovery of Pyrrolidine-Containing GPR40 Agonists: Stereochemistry Effects a Change in Binding Mode” (J Med Chem, 2017)

Experiments:
[1] = biological target: Free fatty acid receptor 1 (Mus musculus) (UniProt Q76JU9); experiment: Intrinsic activity at mouse GPR40 expressed in CHO-A12 cells assessed as increase in intracellular calcium flux at 8.3 uM measured for 100 secs by FLIPR assay […]; format: functional, cell-based
[2] = biological target: Free fatty acid receptor 1 (Mus musculus, UniProt Q76JU9); experiment: Agonist activity at mouse GPR40 expressed in CHO-A12 cells assessed as increase in intracellular calcium flux measured for 100 secs by FLIPR assay; format: functional, cell-based
[3] = biological target: T1, Free fatty acid receptor 1 (Homo sapiens, UniProt O14842); experiment: Agonist activity at human GPR40 expressed in CHO-A12 cells assessed as increase in intracellular calcium flux measured for 100 secs by FLIPR assay; format: functional, cell-based
[4] = biological target: T1, Free fatty acid receptor 1; experiment: Binding affinity to human GPR40 expressed in HEK293 cell membranes after 1 hr by radioligand displacement based scintillation counting method
Summary of the method: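 Binding of human GPR40 measured as Ki against a radioligand. Mean of at least two runs. Displacement of the label appears as a negative slope and potentiation as a positive one.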

[5] = biological target: T2, Peroxisome proliferator-activated receptor gamma (Homo sapiens, UniProt P37231); experiment: Transactivation of human Gal4 fused PPARgamma-LBD expressed in HEK293 cells after 18 hrs by luciferase reporter gene assay; format: cell-based
T2 sequence (P37231 whole entry): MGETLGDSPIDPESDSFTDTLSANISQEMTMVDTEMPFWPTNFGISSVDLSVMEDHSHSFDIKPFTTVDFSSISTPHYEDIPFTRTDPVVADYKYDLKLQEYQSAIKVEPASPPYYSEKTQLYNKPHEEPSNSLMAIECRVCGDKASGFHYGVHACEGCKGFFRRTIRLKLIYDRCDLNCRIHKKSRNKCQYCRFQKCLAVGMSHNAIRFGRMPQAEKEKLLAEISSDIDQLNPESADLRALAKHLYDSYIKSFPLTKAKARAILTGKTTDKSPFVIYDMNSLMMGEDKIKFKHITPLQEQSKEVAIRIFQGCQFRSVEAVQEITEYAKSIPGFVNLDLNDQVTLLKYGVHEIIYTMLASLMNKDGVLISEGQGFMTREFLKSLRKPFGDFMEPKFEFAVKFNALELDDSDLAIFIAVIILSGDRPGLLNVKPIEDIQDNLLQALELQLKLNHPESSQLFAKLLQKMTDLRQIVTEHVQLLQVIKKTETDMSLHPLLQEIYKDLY
Summary of the method: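 Gal4 gene reporter transactivation assay for PPARγ; EC50 and Ymax reported.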

PPARgamma = biological target: T3, PPARgamma (Homo sapiens, UniProt P37231); experiment: Transactivation of human Gal4 fused PPARgamma-LBD expressed in HEK293 cells at 4.8 uM after 18 hrs by luciferase reporter gene assay relative to […]; format: cell-based; conditions: HEK293 cells expressing Gal4-fused human PPARgamma-LBD
T3 sequence (P37231 whole entry): T2 sequence (P37231 whole entry)

T1 sequence (O14842 whole entry): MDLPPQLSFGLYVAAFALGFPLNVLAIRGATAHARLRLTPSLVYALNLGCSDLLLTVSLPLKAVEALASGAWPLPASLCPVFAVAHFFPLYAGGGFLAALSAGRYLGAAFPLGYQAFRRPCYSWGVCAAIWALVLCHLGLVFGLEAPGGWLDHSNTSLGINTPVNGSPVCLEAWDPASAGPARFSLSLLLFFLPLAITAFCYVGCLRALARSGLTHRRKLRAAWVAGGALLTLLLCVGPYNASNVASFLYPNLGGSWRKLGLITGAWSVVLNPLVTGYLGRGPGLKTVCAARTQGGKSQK
Chain of Free fatty acid receptor 1 (Mus musculus) (Q76JU9 whole entry): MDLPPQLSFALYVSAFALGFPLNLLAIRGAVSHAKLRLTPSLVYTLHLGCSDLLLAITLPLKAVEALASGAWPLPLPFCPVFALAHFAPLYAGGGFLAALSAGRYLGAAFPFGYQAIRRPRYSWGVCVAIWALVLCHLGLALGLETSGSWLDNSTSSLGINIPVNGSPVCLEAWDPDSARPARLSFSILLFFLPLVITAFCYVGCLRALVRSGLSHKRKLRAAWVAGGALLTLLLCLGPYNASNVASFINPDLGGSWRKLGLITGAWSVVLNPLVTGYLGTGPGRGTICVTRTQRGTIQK
Chain of Free fatty acid receptor 1 (Mus musculus, UniProt Q76JU9) (Q76JU9 whole entry): as above

| Compound | Intrinsic activity [1] [%] | EC50 [2] [µM] | EC50 [3] [nM] | Ki [4] [nM] | Activity ([5]; human, hek293, 18 h) | Emax at 18 h, 4.8 µM (PPARgamma) [%] | EC50 [5] [µM] |
| --- | --- | --- | --- | --- | --- | --- | --- |
| COc1ccc(F)c(-c2ccc(Cc3ccc(N4C[C@@H](C(F)(F)F)C[C@@H]4CC(=O)O)cc3)c(C)c2)c1 | 210 | 0.053 | 150 |  |  |  |  |
| COc1ccc(F)c(-c2ccc(Cc3ccc(N4CCC[C@H]4CC(=O)O)cc3)c(C)c2)c1 | 160 | 1.9 | 220 | 310 |  |  |  |
| CCOc1ccccc1Oc1ccc(N2CCC[C@H]2CC(=O)O)cc1 |  | > 33 | 1700 |  |  |  |  |
| O=C(O)C[C@@H]1CCCN1c1ccc(Oc2ccc(Cl)cc2)cc1 |  | > 33 | 290 |  |  |  |  |
| Cc1cc(OCc2ccccc2)ccc1Oc1ccc(N2C[C@@H](C(F)(F)F)C[C@H]2CC(=O)O)cc1 | 34 | 1.5 | 120 | 10 |  |  |  |
| Cc1ccccc1Cc1ccc(N2CC[C@H](c3ccccc3)[C@H]2CC(=O)O)cc1 |  | > 33 | 11000 |  |  |  |  |
| Cc1ccccc1Cc1ccc(N2C[C@@H](C(F)(F)F)C[C@H]2CC(=O)O)cc1 | 54 | 0.71 | 67 | 73 |  |  |  |
| COc1ccc(F)c(-c2cccc(Oc3ccc(N4CCC[C@H]4CC(=O)O)cc3)c2C)c1 | 83 | 3 | 310 |  |  |  |  |
| Cc1ccccc1S(=O)(=O)c1ccc(N2CCC[C@H]2CC(=O)O)cc1 |  | > 33 | > 33000 |  |  |  |  |
| Cc1ccccc1Cc1ccc(N2CC[C@H](C)[C@H]2CC(=O)O)cc1 | 27 | 1.9 | 120 | 310 |  |  |  |
| O=C(O)C[C@@H]1CCCN1c1ccc(Oc2ccccc2)cc1 |  | > 16 | 560 | 6500 |  |  |  |
| O=C(O)C[C@@H]1CCN1c1ccc(OCc2ccc(Cl)cc2Cl)cc1 | 88 | 0.44 | 260 |  |  |  |  |
| Cc1cc(OCc2ccc(Cl)cc2Cl)ccc1N1CCC[C@H]1CC(=O)O | 70 | 14 | 8900 |  |  |  |  |
| Cc1cccc(C)c1Oc1ccc(N2C[C@@H](C(F)(F)F)C[C@H]2CC(=O)O)cc1 | 36 | 0.27 | 82 |  |  |  |  |
| O=C(O)C[C@@H]1C[C@H](C(F)(F)F)CN1c1ccc(Oc2ccccc2OC(F)(F)F)cc1 | 44 | 0.74 | 170 |  |  |  |  |
| Cc1ccccc1Cc1ccc(N2CCC[C@H]2CC(=O)O)cc1 |  | > 33 | 150 | 1300 | Not Active |  |  |
| O=C(O)C[C@@H]1CCCN1c1ccc(Oc2ccccc2F)cc1 | 50 | 6.9 | 150 | 1300 |  |  |  |
| O=C(O)CC1CCN(c2ccc(OCc3ccc(Cl)cc3Cl)cc2)C1 (stereo not given) |  | > 33 | > 33000 |  |  |  |  |
| CO[C@H]1C[C@@H](CC(=O)O)N(c2ccc(Oc3ccccc3C)cc2)C1 | 76 | 0.96 |  | 9000 |  |  |  |
| O=C(O)C[C@@H]1CCCN1c1ccc(OCc2ccc(Cl)cc2Cl)cn1 |  | > 33 | 220 |  |  |  |  |
| COc1ccc(Oc2ccc(N3CCC[C@H]3CC(=O)O)cc2)cc1 |  | > 33 | 520 |  |  |  |  |
| COc1ccc(Oc2ccc(N3C[C@@H](C(F)(F)F)C[C@H]3CC(=O)O)cc2)c(C)c1 | 41 | 0.17 |  | 39 |  |  |  |
| Cc1ccccc1Cc1ccc(N2C[C@@H](C)C[C@H]2CC(=O)O)cc1 | 43 | 1.1 | 140 | 360 |  |  |  |
| Cc1ccccc1Cc1ccc(N2C[C@@H](F)C[C@H]2CC(=O)O)cc1 |  | > 33 | 74 | 180 |  |  |  |
| Cc1ccccc1Cc1ccc(N2C[C@@H](c3ccccc3)C[C@H]2CC(=O)O)cc1 |  | > 33 | > 17000 | > 25000 |  |  |  |
| Cc1ccccc1Sc1ccc(N2CCC[C@H]2CC(=O)O)cc1 |  | > 17 | 570 |  |  |  |  |

| Compound | Intrinsic activity [1] [%] | EC50 [2] [µM] | EC50 [3] [nM] | Ki [4] [nM] | Activity ([5]; human, hek293, 18 h) | Emax at 18 h, 4.8 µM (PPARgamma) [%] | EC50 [5] [µM] |
| --- | --- | --- | --- | --- | --- | --- | --- |
| Cc1ccccc1C(=O)c1ccc(N2CCC[C@H]2CC(=O)O)cc1 |  | > 33 | 4600 | > 33000 |  |  |  |
| COc1ccc(F)c(-c2ccc(Cc3ccc(N4C[C@H](C(F)(F)F)C[C@H]4CC(=O)O)cc3)c(C)c2)c1 | 140 | 1.1 | 1700 |  |  |  |  |
| Cc1ccccc1COc1ccc(N2CCC[C@H]2CC(=O)O)cc1C |  | > 33 | > 33000 |  |  |  |  |
| O=C(O)C[C@H]1CCCN1c1ccc(OCc2ccc(Cl)cc2Cl)cc1 |  | > 17 | 880 |  |  |  |  |
| Cc1ccccc1Cc1ccc(N2[C@H](CC(=O)O)CC[C@@H]2C)cc1 |  | > 33 | 6200 |  |  |  |  |
| O=C(O)C[C@H]1CCN1c1ccc(OCc2ccc(Cl)cc2Cl)cc1 |  | > 17 | 13000 |  |  |  |  |
| O=C(O)C[C@@H]1CCCN1c1ccc(Oc2ccc(Cl)cc2Cl)cc1 | 120 | 3.2 | 360 |  |  |  |  |
| Cc1ccccc1Oc1ccc(N2CCC[C@H]2CC(=O)O)cc1 | 69 | 5.6 | 74 | 4400 |  | 27 | 32 |
| Cc1ccccc1Cc1ccc(N2CCC[C@@]2(C)CC(=O)O)cc1 |  | > 33 | > 33000 | 23000 |  |  |  |
| O=C(O)C[C@@H]1CCCN1c1ccc(Oc2cccc(Cl)c2)cc1 |  | > 16 | 680 |  |  |  |  |
| Cc1ccc(Oc2ccc(N3CCC[C@H]3CC(=O)O)cc2)cc1 |  | > 33 | 490 |  |  |  |  |
| Cc1ccccc1COc1ccc(N2CCC[C@H]2CC(=O)O)cn1 |  | > 33 | 450 | 1800 |  |  |  |
| CC(C)(C)c1ccccc1Oc1ccc(N2CCC[C@H]2CC(=O)O)cc1 |  | > 17 | 6500 |  |  |  |  |
| Cc1ccccc1[S+]([O-])c1ccc(N2CCC[C@H]2CC(=O)O)cc1 (mixture of isomers) |  | > 33 | > 33000 |  |  |  |  |
| O=C(O)C[C@@H]1C[C@H](C(F)(F)F)CN1c1ccc(Oc2ccccc2C(F)(F)F)cc1 | 42 | 1.3 | 310 |  |  |  |  |
| O=C(O)CC1CCCCN1c1ccc(OCc2ccc(Cl)cc2Cl)cc1 (single isomer, unassigned; enantiomer 1) |  | > 33 | > 33000 |  |  |  |  |
| O=C(O)CC1CCCCN1c1ccc(OCc2ccc(Cl)cc2Cl)cc1 (single isomer, unassigned; enantiomer 2) |  | > 33 | > 17000 |  |  |  |  |
| Cc1c(Cl)cccc1Oc1ccc(N2C[C@@H](C(F)(F)F)C[C@H]2CC(=O)O)cc1 | 50 | 0.43 | 82 | 13 |  |  |  |
| O=C(O)CC1CCCCCN1c1ccc(OCc2ccc(Cl)cc2Cl)cc1 (single isomer, unassigned; enantiomer 1) |  | > 16 | 6400 |  |  |  |  |
| O=C(O)C[C@@H]1CCCN1c1ccc(Oc2ccccc2-c2ccccc2)cc1 | 72 | 1.3 | 3500 |  |  |  |  |
| O=C(O)CC1CCCCCN1c1ccc(OCc2ccc(Cl)cc2Cl)cc1 (single isomer, unassigned; enantiomer 2) |  | > 33 | 11000 |  |  |  |  |
| O=C(O)C1CCN(c2ccc(OCc3ccc(Cl)cc3Cl)cc2)C1 (stereo not given) |  | > 16 | 2100 |  |  |  |  |
| O=C(O)C1CC(=O)N(c2ccc(OCc3ccc(Cl)cc3Cl)cc2)C1 (stereo not given) |  | > 33 | 5000 |  |  |  |  |
| Cc1cccc(Oc2ccc(N3CCC[C@H]3CC(=O)O)cc2)c1 | 83 | 2.4 | 260 |  |  |  |  |
| CN(C)c1cccc(Oc2ccc(N3CCC[C@H]3CC(=O)O)cc2)c1 |  | > 33 | 1300 |  |  |  |  |
| Cc1cccc(Oc2ccc(N3C[C@@H](C(F)(F)F)C[C@H]3CC(=O)O)cc2)c1C | 100 | 0.5 | 110 | 60 |  |  |  |
